43 molecules from ChEMBL document CHEMBL1140091, “2-aminothienopyridazines as novel adenosine A1 receptor allosteric modulators and antagonists” (J Med Chem, 2008) can be followed below.

In test [1] the target is T1, Adenosine receptor A1 (Homo sapiens) (UniProt P30542).
T1 sequence (whole entry): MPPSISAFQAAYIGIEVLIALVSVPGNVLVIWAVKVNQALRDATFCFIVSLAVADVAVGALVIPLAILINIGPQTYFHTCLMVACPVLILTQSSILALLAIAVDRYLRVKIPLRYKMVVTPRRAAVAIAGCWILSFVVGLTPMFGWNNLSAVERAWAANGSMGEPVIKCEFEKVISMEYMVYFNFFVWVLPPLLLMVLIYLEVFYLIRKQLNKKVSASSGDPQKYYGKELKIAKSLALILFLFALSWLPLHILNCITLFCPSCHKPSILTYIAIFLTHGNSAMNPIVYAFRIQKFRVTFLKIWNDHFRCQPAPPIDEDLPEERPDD
The test is described as follows: Modulation of human adenosine A1 receptor expressed in CHO-K1 cells assessed as stabilization of [125I]ABA-receptor-G protein ternary complex at 50 uM by dissociation kinetic assay. The format is cell-based. In a few lines:
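CHO-K1 membranes with human A1AR (10 µg) equilibrated 90 min at room temperature with 0.5 nM [125I]-ABA in 10 mM HEPES pH 7.2, 0.5 mM MgCl2, 1 U/mL ADA. Modulator (0.1-50 µM final) added for 30 min. Dissociation started with 100 µM BW-1433 plus 25 µM GTPγS for 10 min, then filtration and counting. K-score = 100×(B−Bo)/(Beq−Bo); n = 3. EC50 from variable-slope sigmoidal fit.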

The target of test [2] is T2, Adenosine receptor A1 (Homo sapiens, UniProt P30542).
T2 sequence (P30542 whole entry): T1 sequence (whole entry)
Kind of test: Modulation of human adenosine A1 receptor expressed in CHO-K1 cells assessed as allosteric effect on [125I]ABA dissociation. The format is cell-based.

For test [3], the target named is T1, Adenosine receptor A1 (Homo sapiens). Kind of test: Displacement of [3H]CPX from human adenosine A1 receptor expressed in CHO-K1 cells at 50 uM. The format is cell-based. In a few lines:
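Incubated with 2 nM [3H]CPX and 50 µM modulator (final) for 90 min at room temperature. Nonspecific binding defined with 100 µM NECA. Filtration and scintillation counting; triplicate, given as % inhibition versus control.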
Background: Displacement assays read how much labelled ligand stays bound in the presence of the test substance.

Test [4] addresses T2, Adenosine receptor A1. Kind of test: (§1) Antagonist activity at human adenosine A1 receptor expressed in FlpIn-CHO cells assessed as inhibition of R-PIA-mediated ERK1/2 phosphorylation. It is filed as functional, cell-based. Conditions: read-out: pA2 (converted).
Test [5] has as its target T1, Adenosine receptor A1 (Homo sapiens). The description is as §1. The format is functional, cell-based.
Test [6] has as its target T2, Adenosine receptor A1. The test is described as follows: Antagonist activity at human adenosine A1 receptor assessed as inhibition of R-PIA-mediated [35S]GTPgammaS binding to G protein. The conditions noted are these: read-out: pA2 (converted). The format is functional. In a few lines: (§2)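 Membranes (15 µg) from CHO FlpIn cells stably expressing human A1AR. Preincubated 60 min at 30 °C in 10 mM HEPES, 100 mM NaCl, 10 mM MgCl2, pH 7.4, with 10 µM GDP, R-PIA (0.01 nM - 1 µM) ± increasing modulator concentrations. [35S]GTPγS (100 pM) then added for another 30 min at 30 °C. Filtration and scintillation counting; three experiments in duplicate.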
For orientation: GTPγS resists hydrolysis and so accumulates on activated G proteins.

Test [7] deals with T1, Adenosine receptor A1 (Homo sapiens). Kind of test: Inverse agonist activity at human adenosine A1 receptor assessed as reduction of inhibition of R-PIA-mediated [35S]GTPgammaS binding to G protein. The format is functional. An outline of the steps: as §2
The target of test [8] is T2, Adenosine receptor A1. The test is described as follows: Antagonist activity at human adenosine A1 receptor expressed in CHO-K1 cells assessed as reduction of [3H]CCPA specific equilibrium binding. It is filed as cell-based.

Where “and” joins values, the source holds several entries; their conditions need not be identical. Equal entries are not always repeated. Calls of active or inactive are those of the source. The calls are words filed in the database; no cut-off is given here.

Turning to `Nc1ccc(Cl)cc1C(=O)NCc1ccccn1`, in test [1], the Activity was less than 5%.
On the same count and under the same terms, the figure for `Nc1c2c(=O)cc(-c3ccccc3)[nH]c2nn1-c1ccccc1` is less than 5%.
On to `CCOC(=O)c1nn(-c2ccc(OC)cc2)c(=O)c2c(N)scc12`, for which, in test [1], the Activity worked out at 68.6%. For the same molecule, the EC50 (in general, the concentration giving half of the maximal effect) at Adenosine receptor A1 [2] was 4.3 µM. Moreover, in test [3], the inhibition (usually the relative decrease from the control value, in per cent) is 92.5%. Moreover, on Adenosine receptor A1 [4], the Kb is 0.2 µM.
`CCOC(=O)c1nn(-c2ccc(C(C)(C)C)cc2)c(=O)c2c(N)scc12`: the Activity in test [1] worked out at 59%. Besides, the EC50 on Adenosine receptor A1 [2] stood at 9.75 µM. This molecule also yielded an inhibition in test [3] of 23%. Besides, in test [5], the result was inactive.
For the molecule `NC(=O)c1nnn(Cc2ccc(Cl)cc2)c1N`, the Activity in test [1] was less than 5%.
As to `CCOC(=O)c1c(C)nsc1N`, the Activity in test [1] is less than 5%.
Still for that read-out and setting: the figure for `Nc1nccnc1C(=O)NNS(=O)(=O)c1ccc(Cl)cc1` is less than 5%.
As to `CCOC(=O)c1nn(-c2ccc(C(F)(F)F)cc2)c(=O)c2c(N)scc12`, the Activity in test [1] was determined as 81%. The EC50 at Adenosine receptor A1 [2] came to 8.4 µM. The inhibition in test [3] was 77.2%. Besides, the outcome in test [5] was inactive.
Turning to `COc1cccc(-c2cc3c(c(N)c2C#N)c(=O)oc2ccccc23)c1`, the Activity in test [1] is less than 5%.
Turning to `NNC(=O)c1nccnc1N`, in test [1], the Activity was less than 5%.
As to `Nc1nccnc1C(=O)N/N=C/c1ccc(Cl)cc1`, in test [1], the Activity is less than 5%.
On to `CCOC(=O)c1nn(-c2ccc(I)cc2)c(=O)c2c(N)scc12`, for which the Activity in test [1] was 65.4%. Further, the EC50 at Adenosine receptor A1 [2] turned out to be 7.1 µM. This molecule also had an inhibition in test [3] of 100%. Moreover, the Kb on Adenosine receptor A1 [4] was 0.0794 µM.
As to `NC(=O)c1nnc2ccccc2c1N`, the Activity in test [1] is less than 5%.
Same read-out and setting: the figure for `Cc1nn(-c2ccccc2)c2nc(N)c(C(N)=O)cc12` is less than 5%; for `NC(=O)c1nnn(Cc2ccc(F)cc2)c1N` it is less than 5%.
Turning to `NC(=O)c1cc(Cl)c(Cl)cc1C(N)=O`, the Activity in test [1] was less than 5%.
The same measure, in the same setting: the figure for `Nc1nccnc1C(=O)N/N=C/c1ccc(C(F)(F)F)cc1` is less than 5%; for `CCOC(=O)c1cnn(C)c1N` it is less than 5%; for `Nc1nccnc1C(=O)N/N=C/c1ccco1` it is less than 5%.
On to `Nc1ccccc1C(=O)NNc1ccccc1Cl`, for which the Activity in test [1] is less than 5%.
Turning to `CCOC(=O)c1nn(-c2ccc(O)cc2)c(=O)c2c(N)scc12`, in test [1], the Activity was determined as 75.9%. The EC50 on Adenosine receptor A1 [2] turned out to be 7.1 µM. In addition, the inhibition in test [3] was 65.8%. Moreover, the Kb on Adenosine receptor A1 [4] is 0.0398 µM.
In the case of `CCOC(=O)c1nn(-c2ccccc2)c(=O)c2c(N)scc12`, the Activity in test [1] was determined as 60.4%. For the same molecule, at Adenosine receptor A1 [2], the EC50 was 13.6 µM. This molecule displayed an inhibition in test [3] of 22.8%. On Adenosine receptor A1 [4], the Kb is 0.0158 µM.
Turning to `CCOC(=O)c1nn(-c2ccc(OS(=O)(=O)C(F)(F)F)cc2)c(=O)c2c(N)scc12`, the Activity in test [1] amounted to 68.5%. The EC50 on Adenosine receptor A1 [2] was determined as 4.9 µM. The molecule further registered an inhibition in test [3] of 21.5%. Also, the outcome in test [5] was inactive.
On to `Nc1cc(Cl)ccc1C(=O)N1CCSCC1`, for which the Activity in test [1] was 6%.
The same measure, in the same setting: the figure for `CSc1nc(C(N)=O)c(N)s1` is less than 5%; for `Nc1ccccc1C(=O)NC1CCCCNC1=O` (stereo not drawn) it is less than 5%.
Regarding `COc1ccc(-n2nc(C(=O)OC(C)(C)C)c3csc(N)c3c2=O)cc1`, the Activity in test [1] worked out at 5%.
Turning to `Cc1c(C(=O)Nc2ccccc2)sc(N)c1C(N)=O`, the Activity in test [1] was 80.3% and 80%. The EC50 on Adenosine receptor A1 [2] amounted to 3.95 µM. Besides, in test [3], the inhibition was found to be 32.3%. The result in test [5] was inactive.
Regarding `CCOC(=O)c1cnc(SCC(=O)c2cc(Cl)c(Cl)s2)nc1N`, in test [1], the Activity is 11%.
For the molecule `CCOC(=O)c1nn(-c2ccc(OC(C)=O)cc2)c(=O)c2c(N)scc12`, the Activity in test [1] amounted to 66.6%. For the same molecule, the EC50 at Adenosine receptor A1 [2] turned out to be 2.5 µM. The same molecule gave an inhibition in test [3] of 48.9%. For the same molecule, the Kb on Adenosine receptor A1 [4] was 0.0398 µM.
With `CCOC(=O)c1nn(-c2cccc(C(F)(F)F)c2)c(=O)c2c(N)scc12`, in test [1], the Activity is 66.1%. The EC50 at Adenosine receptor A1 [2] worked out at 2.7 µM. The same molecule gave an inhibition in test [3] of 32%. For the same molecule, in test [5], the outcome was inactive.
In the case of `Nc1[nH]nc2[nH]c(-c3ccccc3)cc(=O)c12`, in test [1], the Activity was less than 5%.
On to `CCOC(=O)c1nn(-c2ccc([N+](=O)[O-])cc2)c(=O)c2c(N)scc12`, for which the Activity in test [1] is 19.6%. Also, on Adenosine receptor A1 [2], the EC50 is 13 µM. For the same molecule, the inhibition in test [3] came to 73.4%. The outcome in test [5] was inactive.
For `Nc1ccc(Cl)cc1C(=O)NCc1ccncc1`, in test [1], the Activity was less than 5%.
Still for that read-out and setting: the figure for `Cc1nc2ccccc2c(C(=O)O)c1N` is less than 5%.
Take `Nc1ccccc1C(=O)N/N=C/c1ccc2c(c1)OCO2`: the Activity in test [1] was less than 5%.
With `Cc1sc(N)c(C(=O)c2cccs2)c1C`, the Activity in test [1] was 33.2%. On Adenosine receptor A1 [2], the EC50 stood at 11.2 µM. The molecule also registered an inhibition in test [3] of 50.3%. Moreover, the result in test [5] was inactive.
In the case of `Nc1scc2c(C(=O)O)nn(-c3ccccc3)c(=O)c12`, the EC50 at Adenosine receptor A1 [2] was 9.8 µM.
Consider `COc1ccc(-n2nc(C(=O)O)c3csc(N)c3c2=O)cc1`, for which the Activity in test [1] was 55.8%. On Adenosine receptor A1 [2], the EC50 worked out at 2.6 µM. This molecule also returned an inhibition in test [3] of 29.5%. Further, the result in test [5] was inactive.
For the molecule `CCOC(=O)c1nn(-c2cccc(Cl)c2)c(=O)c2c(N)scc12`, the Activity is 69.2% in test [1] and “Dose-dependent effect” in test [7]. In addition, the EC50 on Adenosine receptor A1 [2] amounted to 5.7 µM. For the same molecule, in test [3], the inhibition was found to be 100%. In addition, the Kb at Adenosine receptor A1 [4] was 0.002 µM; on Adenosine receptor A1 [6], 0.00794 µM. Also, the Ki (in general, the dissociation constant of the complex between target and ligand, obtained from inhibition or displacement) on Adenosine receptor A1 [8] was 0.00575 µM.
With `NC(=O)c1ncccc1C(=O)O`, the Activity in test [1] was less than 5%.
With `CCOC(=O)c1cn[nH]c1N`, in test [1], the Activity is less than 5%.
The same measure, in the same setting: the figure for `CCOC(=O)c1c(N)sc2c1-c1ccccc1C2` is less than 5%.
